High-throughput results from PubChem.
KCNQ1 inh: inhibitors of human KCNQ1 channel, primary screen, cell-based, thallium flux, high-throughput. CHO-K1 KCNQ1, FluxOR thallium flux fluorescence; hits give high values. Potassium voltage-gated channel subfamily KQT member 1 (Homo sapiens), P51787. AID 2642, 2010. hit rate 1.3% among 310,000. B-score at 10 µM;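 active = compounds whose thallium flux B-score, printed positive for inhibition, exceeds three library SD while starting fluorescence stays within three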;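 also: channel opened by potassium depolarization with thallium stimulus after 20 min compound exposure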
KCC2 mod: KCC2 cotransporter modulators, thallium flux, primary screen, cell-based, HEK293 KCC2, FluoZin-2 fluorescence, MLSMR. Solute carrier family 12 member 5 (Homo sapiens), Q9H2X9. KCC2 cells, thallium flux FluoZin-2 fluorescence. B-score of Tl+ flux slope (higher = more flux/activation; lower = inhibition) at 10 µM. hit rate 2.2% among 190,000;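 active = thallium flux slope and its plate-corrected score both differing from the plate sample mean at a set confidence after two filtering rounds, in either direction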;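 also: slope of fluorescence scaled to starting intensity during 10 to 20 s after thallium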
hERG protect: hERG rescue from dofetilide block, primary screen, cell-based, CHO-hERG, FluxOR thallium flux, dofetilide IC70; dofetilide IC70 present; activation (rescue from dofetilide block), less the hit threshold, % at 10 µM; hit rate 0.51% among 310,000; AID 1511, 2009;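 active = activation above the mean of controls blocked by dofetilide plus 5 SD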;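 also: thallium influx through hERG after potassium depolarization seen as dye fluorescence rise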
Target sequence (Q12809 whole entry, looked up): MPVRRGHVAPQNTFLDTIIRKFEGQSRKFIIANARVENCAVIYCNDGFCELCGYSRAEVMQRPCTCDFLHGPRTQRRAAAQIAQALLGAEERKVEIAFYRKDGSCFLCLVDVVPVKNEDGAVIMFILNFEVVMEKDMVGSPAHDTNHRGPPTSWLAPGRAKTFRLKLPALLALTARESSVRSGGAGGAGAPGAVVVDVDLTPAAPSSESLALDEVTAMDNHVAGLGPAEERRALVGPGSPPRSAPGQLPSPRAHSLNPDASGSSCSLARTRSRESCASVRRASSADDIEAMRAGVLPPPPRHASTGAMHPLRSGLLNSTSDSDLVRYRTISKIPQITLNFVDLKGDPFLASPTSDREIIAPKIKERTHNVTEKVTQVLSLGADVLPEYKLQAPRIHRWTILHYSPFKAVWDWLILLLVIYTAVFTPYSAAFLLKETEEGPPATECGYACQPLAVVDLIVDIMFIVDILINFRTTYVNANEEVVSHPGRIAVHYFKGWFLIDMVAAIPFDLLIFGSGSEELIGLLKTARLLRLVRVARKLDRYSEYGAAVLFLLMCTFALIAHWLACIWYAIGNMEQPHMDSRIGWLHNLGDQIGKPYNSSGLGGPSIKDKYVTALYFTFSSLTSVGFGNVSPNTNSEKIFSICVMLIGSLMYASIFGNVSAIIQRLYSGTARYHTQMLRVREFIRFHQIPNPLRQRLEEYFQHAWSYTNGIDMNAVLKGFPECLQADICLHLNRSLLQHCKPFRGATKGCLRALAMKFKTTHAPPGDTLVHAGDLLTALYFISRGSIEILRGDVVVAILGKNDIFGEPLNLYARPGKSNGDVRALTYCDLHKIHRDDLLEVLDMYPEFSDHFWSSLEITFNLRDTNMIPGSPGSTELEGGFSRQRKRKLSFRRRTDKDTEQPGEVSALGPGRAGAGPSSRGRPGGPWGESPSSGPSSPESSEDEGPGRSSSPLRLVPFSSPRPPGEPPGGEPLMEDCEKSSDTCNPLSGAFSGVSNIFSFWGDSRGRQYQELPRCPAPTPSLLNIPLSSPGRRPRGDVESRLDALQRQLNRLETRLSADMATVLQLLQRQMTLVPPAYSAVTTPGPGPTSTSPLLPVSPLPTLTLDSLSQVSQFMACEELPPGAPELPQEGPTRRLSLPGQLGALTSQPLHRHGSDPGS
AI-2 QS modul: Vibrio harveyi AI-2 quorum sensing modulators, primary screen, JMH597 strain, luminescence/OD600 ratio. hit rate 0.4% among 300,000. activity change, % at 7.5 µM. Vibrio harveyi JMH597 AI-2 luminescence/OD600 ratio, 9 h; hits give low values; strain lacks LuxN and CqsS sensors; 0 = neutral-control median; in the data active = activity change below about -75%, passing the limit was not always enough;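 also: luminescence divided by OD600 gain over 9 h not by final OD600 alone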
SUMO Mot1 rescue: yeast Mot1-301 growth rescue at high temperature, primary screen, SUMOylation pathway inhibitor project, S. cerevisiae, ATP luminescence, 38.5C | AID 2716, 2010 | growth rescue, % at 18.8 µM | hit rate 1% among 320,000 | S. cerevisiae Mot1-301 growth rescue; percent above DMSO median, 100 means doubled;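 active = every valid replicate shows activation above 250% relative to neutral control wells; inactive = the rest, any valid replicate at or below 250%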
KCNQ1 pot: potentiators or activators of KCNQ1 channel, primary screen, cell-based, thallium flux, high-throughput. B-score at 10 µM. hit rate 0.35% among 310,000. AID 2648, 2010. CHO-K1 KCNQ1, thallium flux FluxOR fluorescence; hits give high values. Potassium voltage-gated channel subfamily KQT member 1 (Homo sapiens), P51787;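 active = fluorescence ratio B-score, a plate-corrected score, at least three library SD, with initial intensity B-score within 5 SD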
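Test system: CHO-K1 cells stably expressing KCNQ1 / Medium: assay buffer / Also added: depolarizing K+/Tl+ stimulus, K2SO4 and Tl2SO4 each 12.5 mM in 5x stock / Incubation: 90 min dye loading and 20 min compound exposure, both at room temperature / Signal: thallium influx via FluxOR fluorescence, kinetic imaging / Evaluation: B score of baseline-normalized fluorescence ratio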
Large screens that a line does not name were inactive. A selection: hits, their analogues and other compounds. The true share with any hit is near 4.2%.

O=C(O)c1cc2c(ccc3ccccc32)oc1=O	none
CCc1cc(C(=O)NC2CCCc3c2cnn3-c2cccc(C)c2C)n(C)n1 (stereo not drawn)	KCNQ1 inh 11 (no result: KCC2 mod)
COc1ccc(OC)c2sc(NC(=O)c3ccc(Br)s3)nc12	KCC2 mod 6.1
O=[N+]([O-])c1cc(/C=N/O)ccc1Oc1cccc(Cl)c1	none
FC(F)(F)c1nc(=S)c2ccccc2[nH]1	KCC2 mod 32 (no result: KCNQ1 inh, hERG protect, AI-2 QS modul, SUMO Mot1 rescue, KCNQ1 pot)
O=C(N/N=C/c1ccc([N+](=O)[O-])cc1)c1[nH]ncc1Br	none
COc1ccc(S(=O)(=O)N2CC(=O)Nc3ccccc32)cc1	none (no result: KCC2 mod)
N#Cc1c(N2CCN(C(=O)c3ccccc3)CC2)nc(-c2ccccc2)c2c1CCCC2	none (no result: KCC2 mod)
Cc1ccc(/C=C(\NC(=O)c2ccc(C)cc2)C(=O)NCCCn2ccnc2)cc1	none
CCOC(=O)c1ccc(NC(=S)NC(=O)COc2ccccc2)cc1	KCC2 mod 18, hERG protect 7.6
Oc1c(Cl)cc(Cl)c2c1NCCC2	KCC2 mod 14 (no result: SUMO Mot1 rescue)
Cn1cnnc1Sc1ccc(/C=C/C(=O)c2ccc(O)cc2)cc1[N+](=O)[O-]	none
CCCn1c(SCC(=O)N2CCN(C(C)=O)CC2)nc2sc3c(c2c1=O)CCC3	hERG protect 25, KCNQ1 pot 16 (no result: KCC2 mod)
Cc1ccc(S(=O)(=O)N2CCN(CC(=O)N(CC(C)C)c3c(N)n(CC(C)C)c(=O)[nH]c3=O)CC2)c(C)c1	none
CC(C)NC(=S)Nc1c(N)[nH]c(=O)[nH]c1=O	SUMO Mot1 rescue 342.5
O=c1c(-c2ccccc2)nc(-c2ccccc2)cn1O	hERG protect 4.9 (no result: KCC2 mod)
COc1ccccc1C(=O)Nc1nc(C)cc(C)n1	none (no result: KCC2 mod)
CCOC(=O)CCCCCN(Cc1ccccc1)S(=O)(=O)c1ccc([N+](=O)[O-])cc1	KCNQ1 inh 7
CCn1c(=S)[nH]c2cc(C(=O)OC)ccc2c1=O	KCC2 mod 9.2
CCCn1c(=O)c(C(=O)NCc2ccc3c(c2)OCO3)c(O)c2ccccc21	KCNQ1 inh 8 (no result: KCC2 mod)
Cc1ccc2[nH]c(=O)c(CN(CCCN(C)C)C(=S)NCCc3ccccc3)cc2c1	KCNQ1 pot 10
COCCN(C(=O)COC(=O)CCC(=O)c1cccs1)c1c(N)n(Cc2ccccc2)c(=O)[nH]c1=O	none (no result: KCC2 mod)
CN1CCN(c2nc3c(c(=O)n(C)c(=O)n3C)n2Cc2ccc(Cl)cc2)CC1	SUMO Mot1 rescue 289 (no result: KCC2 mod)
O=C(O)CCS(=O)(=O)c1cccc2cccnc12	none (no result: KCC2 mod)
COc1cccc(CN(C)C(=O)c2ccc(OCC(=O)Nc3cccc(C(F)(F)F)c3)c(OC)c2)c1	KCNQ1 inh 9 (no result: KCC2 mod)
Cc1ccc(C)c(NC(=S)c2nc3ccccc3s2)c1	KCC2 mod 22
COc1ccc(NC(=S)Nc2ccc(C)c(Cl)c2)cc1OC	none (no result: KCC2 mod)
Cc1ccc(N2C(=S)N=C(Nc3ccccc3C)C23CCOC(C)(C)C3)cc1 (stereo not drawn)	KCC2 mod 24.2 (no result: SUMO Mot1 rescue)
C=CCn1c(SCC(=O)N(C)C)nc2sc3c(c2c1=O)CCC3	none (no result: KCC2 mod)
CCOC(=O)/C(C#N)=C/c1ccc(SC)cc1	hERG protect 42.5
CCC(C)Sc1cc(-c2nc3ccccn3c2NC2CCCCC2)ccc1OC (stereo not drawn)	KCNQ1 inh 8 (no result: KCC2 mod)
O=C(Nc1nc(-c2cccs2)cs1)c1ccc(S(=O)(=O)N2CCCCC2)cc1	KCNQ1 inh 6 (no result: KCC2 mod)
Cc1cc(F)ccc1S(=O)(=O)N1CCCOC1CNC(=O)C(=O)NCc1ccncc1 (stereo not drawn)	none (no result: KCC2 mod)
ClCC1NCC(c2ccccc2Cl)c2c1[nH]c1ccccc21 (stereo not drawn)	none
CCOC(=O)N1CCN(C(=O)CSCC(=O)Nc2nc(-c3ccc(-c4ccccc4)cc3)cs2)CC1	KCNQ1 inh 6
Cc1ccccc1C(=O)NC1CCN(CC(=O)NCc2ccccc2)CC1	none (no result: KCC2 mod)
O=C(Nc1cccc([N+](=O)[O-])c1)c1ccc2ccccc2c1O	KCNQ1 inh 6
CC(C)(C)c1ccc(OCC(=O)Nc2ccncc2)cc1	none (no result: KCC2 mod)
CN1CCS/C1=C\C=C1/SC(=S)N(CC(=O)O)C1=O	KCNQ1 inh 11 (no result: SUMO Mot1 rescue)
Oc1ccc(Nc2nc(-c3ccc4ccccc4c3)cs2)cc1	none
Cc1ccc(S(=O)(=O)CCC(=O)OC2CC(C)OC2=O)cc1 (stereo not drawn)	none (no result: KCNQ1 inh, KCC2 mod, hERG protect, AI-2 QS modul, KCNQ1 pot)
O=C(Cc1cccc(C(F)(F)F)c1)Nc1ccc(S(=O)(=O)N2CCCC2)cc1	none (no result: KCC2 mod, AI-2 QS modul)
CCC1Oc2ccccc2N(CC(=O)NCCN2C(C)CCCC2C)C1=O (stereo not drawn)	hERG protect 7.2
Cc1cc(N2CCOCC2)nc2ccc(NC(=S)N3CCN(c4ccccc4)CC3)cc12	SUMO Mot1 rescue 340
Cc1ccc(N2C(=O)C3C4C=CC(CC4)C3C2=O)c([N+](=O)[O-])c1 (stereo not drawn)	none (no result: KCC2 mod)
O=C(Cn1cnc2ccccc21)OCC(=O)N1CCCCC1	none (no result: KCNQ1 inh, KCC2 mod, hERG protect, AI-2 QS modul, KCNQ1 pot)
C/C(=C\C(=O)c1ccc(Br)cc1)NCc1ccc2c(c1)OCO2	KCNQ1 inh 8
COC(=O)c1[nH]c2ccccc2c1NC(=O)CNC1CCCCC1	none
O=C(Nc1ccccc1)N(Cc1ccccc1)CC(O)C(F)(F)F (stereo not drawn)	none
COc1c(Cl)cc(Cl)cc1C(=O)Nc1ccc(CN2CCOCC2)cc1	SUMO Mot1 rescue 356 (no result: KCC2 mod)
Cc1cccc(OCc2n(CC(=O)OC3CC(C)CCC3C(C)C)c3ccccc3[n+]2C)c1 (stereo not drawn)	KCNQ1 inh 9
Cc1ccc(-n2nc3ccc(N)cc3n2)c(C)c1	hERG protect 7.0 (no result: KCC2 mod)
O=C(COC(=O)C1=COCCO1)NCc1ccc(Cl)cc1	none (no result: KCC2 mod)
CCOC(=O)C1=C(c2ccccc2)Nc2ncnn2C1c1ccc(C(=O)O)cc1 (stereo not drawn)	none
O=C(N/N=C/c1cc([N+](=O)[O-])ccc1O)c1cc(-c2ccccc2)nc2ccccc12	KCNQ1 inh 7
COc1cccc(-c2cc3c(=O)n(-c4ccccc4)c(=S)[nH]c3s2)c1	none (no result: KCC2 mod)
N=c1c2c(n(Cc3ccc([N+](=O)[O-])cc3)c3c1CCC3)CCCC2	none
C/C(=C\C(=O)c1ccc(F)cc1)NCc1ccc2c(c1)OCO2	none
COc1ccc(-n2c(SCC(=O)NCC3CCCO3)nc3c(c2=O)SCC3)cc1 (stereo not drawn)	none (no result: KCC2 mod)
Cn1cc(/C=C/c2cc[n+](C)cc2)c2cc(Cl)ccc21	KCNQ1 inh 12 (no result: KCC2 mod)
